Reference: ChEMBL document CHEMBL4402517, “Rational modification of Mannich base-type derivatives as novel antichagasic compounds: Synthesis, in vitro and in vivo evaluation” (Bioorg Med Chem, 2019)
Calls of active or inactive are those of the source. The calls are words filed in the database; no cut-off is given here.

Key:
Trypanosoma cruzi [1] = assay: Antitrypanosomal activity against Trypanosoma cruzi MHOM/Pe/2011/Arequipa;DTU 5 epimastigote assessed as depolarization of mitochondrial membrane at IC50 measured after 72 hrs by rhodamine 123 and acridine orange staining based flow cytometry relative to control; format: functional
Procedure, shortened: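 They were stained with rhodamine 123 or acridine orange and analysed by flow cytometry. Index of variation = (TM−CM)/CM, from median fluorescence of treated (TM) and untreated (CM) parasites.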

[2] = (§1) Toxicity in BALB/c mouse infected with Trypanosoma cruzi MHOM/Pe/2011/Arequipa;DTU 5 bloodstream trypomastigote assessed as decrease in serum uric acid level in acute phase at 20 mg/kg/day, po administered for 5 consecutive days starting from day 8 post infection and measured at day 14 post infection by biochemical analysis relative to control; format: organism-based; set-up: scale not given: the % may be the effect or the level left; details: in vivo
Procedure, shortened: (§2)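 Female BALB/c mice (10–12 weeks, 14–20 g; groups of three) were infected i.p. with 5 × 10^5 Arequipa bloodstream trypomastigotes. Dosing was oral at 20 mg/kg/day for 5 days, from day 8 pi (acute) or day 70 pi (chronic), as a 2 mg/ml suspension in 5% DMSO/0.5% HPMC; controls received vehicle. Cyclophosphamide 200 mg/kg i.p. was given at day 80 pi. Serum was collected 2 days post-treatment and at necropsy by cardiac puncture and compared with infected untreated controls.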

Trypanosoma cruzi [3] = assay: Antitrypanosomal activity against bloodstream trypomastigote stage of Trypanosoma cruzi MHOM/Pe/2011/Arequipa; DTU 5 isolated from parasite infected BALB/c Albino mouse cardiac cells after 24 hrs by Neubauer chamber based cell counting method; format: functional, organism-based; details: DTU 5, 24 h
Procedure, shortened: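 Bloodstream trypomastigotes were taken by cardiac puncture from infected BALB/c mice and diluted in RPMI + 10% heat-inactivated FBS. At 2 × 10^6/mL they were exposed to 3.1–50.0 µM (lower where needed) for 24 h at 37 °C, 5% CO2, and counted in a Neubauer chamber. Triplicates, at least three experiments; IC50 by nonlinear regression.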

[4] = Toxicity in BALB/c mouse infected with Trypanosoma cruzi MHOM/Pe/2011/Arequipa;DTU 5 bloodstream trypomastigote assessed as decrease in serum creatine kinase muscle to brain ratio level in chronic phase at 20 mg/kg/day, po administered for 5 consecutive days starting from day 70 post infection measured on day 100 post infection relative to control; format: organism-based; set-up: scale not given: the % may be the effect or the level left; details: in vivo; procedure, shortened: as §2
Trypanosoma cruzi [5] = assay: (§3) Antitrypanosomal activity against Trypanosoma cruzi MHOM/Pe/2011/Arequipa;DTU 5 bloodstream trypomastigote infected in BALB/c mouse assessed as parasite-free oesophagus in acute phase at 20 mg/kg/day, po administered for 5 consecutive days starting from day 8 post infection followed by cyclophosphamide induced immunosuppression on day 80 post infection measured after day 100 post infection by PCR method relative to control; format: functional
Procedure, shortened: (§4)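 Female BALB/c mice (10–12 weeks, three per group) were infected i.p. with 5 × 10^5 Arequipa bloodstream trypomastigotes. Dosing was oral, 20 mg/kg/day for 5 days, as a suspension in 5% DMSO/0.5% HPMC. Cyclophosphamide 200 mg/kg i.p. was given at day 80 pi. At necropsy (day 100) tissues were tested by PCR on the splice leader region (primers TC/TC1, 300 bp). Scored as x/3 mice positive.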

Trypanosoma cruzi [6] = assay: as §3, with “as parasite-free muscle in chronic” for “as parasite-free oesophagus in acute”, “muscle in chronic phase at” for “oesophagus in acute phase at”, “from day 70 post infection” for “from day 8 post infection”; format: functional; procedure, shortened: as §4
[7] = Selectivity index, ratio of IC50 for African green monkey Vero cells to IC50 for Trypanosoma cruzi IRHOD/CO/2008/SN3;DTU 1 amastigote forms; format: toxicity; details: read-out: Selectivity Index
Procedure, shortened: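 Vero cells (1 × 10^4/well) were infected with trypomastigotes at MOI 10:1 for 24 h and washed with PBS. They were then exposed to 3.1–50 µM for 72 h at 37 °C in 5% CO2, and amastigotes were counted after Giemsa staining. Triplicates in two determinations; nonlinear regression.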

Trypanosoma cruzi [8] = assay: (§5) Antitrypanosomal activity against Trypanosoma cruzi MHOM/Pe/2011/Arequipa;DTU 5 bloodstream trypomastigotes infected in BALB/c mouse assessed as reduction in serum Ig-G level in chronic phase at 20 mg/kg/day, po administered for 5 consecutive days starting from day 70 post infection followed by cyclophosphamide induced immunosuppression on day 80 post infection and measured at day 100 post infection by ELISA; format: functional, organism-based
Procedure, shortened: (§6)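 Sera came from infected BALB/c mice (three per group) dosed orally at 20 mg/kg/day for 5 days. Sampling points: 2 days after treatment, the day before immunosuppression (acute only) and necropsy day. Anti-T. cruzi IgG was measured by indirect ELISA using parasite Fe-SOD as antigen, read as OD at 492 nm.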

Trypanosoma cruzi [9] = assay: Antitrypanosomal activity against Trypanosoma cruzi MHOM/Pe/2011/Arequipa;DTU 5 bloodstream trypomastigotes infected in BALB/c mouse assessed as parasite-free stomach in chronic phase at 20 mg/kg/day, po administered for 5 consecutive days starting from day 70 post infection followed by cyclophosphamide induced immunosuppression on day 80 post infection measured after day 100 post infection by PCR method relative to control; format: functional; procedure, shortened: as §4
Trypanosoma cruzi [10] = assay: as §3, with “spleen” for “oesophagus”; format: functional; procedure, shortened: as §4
Trypanosoma cruzi [11] = assay: as §5, with “acute” for “chronic”, “8” for “70”; format: functional, organism-based; procedure, shortened: as §6
[12] = Toxicity in BALB/c mouse infected with Trypanosoma cruzi MHOM/Pe/2011/Arequipa;DTU 5 bloodstream trypomastigote assessed as increase in serum alanine aminotransferase level in chronic phase at 20 mg/kg/day, po administered for 5 consecutive days starting from day 70 post infection and measured at day 76 post infection relative to control; format: organism-based; details: in vivo; procedure, shortened: as §2
Trypanosoma cruzi [13] = assay: Antitrypanosomal activity against Trypanosoma cruzi MHOM/Pe/2011/Arequipa;DTU 5 epimastigote assessed as effect on glycerol excretion at IC50 after 72 hrs by H NMR method relative to control; format: functional, organism-based
Procedure, shortened: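 Cells were spun at 800 × g for 10 min and culture supernatants analysed by 1H NMR. Catabolite peaks were expressed as % variation versus untreated parasites.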

Trypanosoma cruzi [14] = assay: Antitrypanosomal activity against Trypanosoma cruzi MHOM/Pe/2011/Arequipa;DTU 5 epimastigotes measured after 72 hrs by Neubauer hemocytometer; format: functional, organism-based; details: MHOM/Pe/2011/Arequipa;DTU 5, 72 h
Trypanosoma cruzi [15] = assay: as §3, with “oesophagus in chronic phase at” for “oesophagus in acute phase at”, “from day 70 post infection” for “from day 8 post infection”; format: functional; procedure, shortened: as §4
[16] = as §1, with “lactate dehydrogenase” for “uric acid”, “mg/kg/day,po” for “mg/kg/day, po”; format: organism-based; set-up: scale not given: the % may be the effect or the level left; details: in vivo; procedure, shortened: as §2
Trypanosoma cruzi [17] = assay: as §3, with “heart” for “oesophagus”; format: functional; procedure, shortened: as §4
Trypanosoma cruzi [18] = assay: as §3, with “parasitemia reactivation” for “parasite-free oesophagus”, “infection” for “infection measured after day 100 post infection”, “Neubauer chamber” for “PCR method”; format: functional
Procedure, shortened: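 Female BALB/c mice (three per group) were infected i.p. with 5 × 10^5 Arequipa bloodstream trypomastigotes and treated orally at 20 mg/kg/day for 5 days (vehicle 5% DMSO/0.5% HPMC). Once parasitemia was undetectable (day 80 pi), cyclophosphamide 200 mg/kg was given i.p. Bloodstream parasites were then counted to give % reactivation versus untreated controls.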

Trypanosoma cruzi [19] = assay: as §5, with “acute” for “chronic”, “8” for “70 post infection followed by cyclophosphamide induced immunosuppression on day 80”, “14” for “100”; format: functional, organism-based; procedure, shortened: as §6

O=C(CCN1CCN(c2ccc(C(F)(F)F)cc2)CC1)c1ccc(O)cc1
Activity (Trypanosoma cruzi [1]): 54.4% | Activity [2]: <= 20% | IC50 (Trypanosoma cruzi [3]): 0.9 µM | Activity [4]: <= 30% | Activity (Trypanosoma cruzi [5]): 13% | Activity (Trypanosoma cruzi [6]): 50% | selectivity ratio [7]: 16.2 | Activity (Trypanosoma cruzi [8]): Active | Activity (Trypanosoma cruzi [9]): 50% | Activity (Trypanosoma cruzi [10]): 13% | Activity (Trypanosoma cruzi [11]): Active | Activity [12]: > 40% | Activity (Trypanosoma cruzi [13]): Active | IC50 (Trypanosoma cruzi [14]): 22.7 µM | Activity (Trypanosoma cruzi [15]): 50% | Activity [16]: <= 20% | Activity (Trypanosoma cruzi [17]): 13% | Activity (Trypanosoma cruzi [18]): 85% | Activity (Trypanosoma cruzi [19]): Active

O=C(Cn1ccnc1[N+](=O)[O-])NCc1ccccc1 [BENZNIDAZOLE]
Activity (Trypanosoma cruzi [1]): 15.2% | Activity [2]: <= 30% | IC50 (Trypanosoma cruzi [3]): 6.2 µM | Activity [4]: <= 10% | Activity (Trypanosoma cruzi [5]): 25% | Activity (Trypanosoma cruzi [6]): 38% | selectivity ratio [7]: > 45.6 | Activity (Trypanosoma cruzi [8]): Active | Activity (Trypanosoma cruzi [9]): 38% | Activity (Trypanosoma cruzi [10]): 25% | Activity (Trypanosoma cruzi [11]): Active | Activity [12]: > 40% | Activity (Trypanosoma cruzi [13]): Active | IC50 (Trypanosoma cruzi [14]): 26.2 µM | Activity (Trypanosoma cruzi [15]): 38% | Activity [16]: <= 10% | Activity (Trypanosoma cruzi [17]): 25% | Activity (Trypanosoma cruzi [18]): 65% | Activity (Trypanosoma cruzi [19]): Active

O=C(CCN1CCN(c2ccc(Cl)cc2)CC1)c1ccc(O)cc1
Activity (Trypanosoma cruzi [1]): 67.6% | Activity [2]: <= 10% | IC50 (Trypanosoma cruzi [3]): 0.7 µM | Activity [4]: <= 20% | Activity (Trypanosoma cruzi [5]): 50% | Activity (Trypanosoma cruzi [6]): 63% | selectivity ratio [7]: 23.2 | Activity (Trypanosoma cruzi [8]): Active | Activity (Trypanosoma cruzi [9]): 63% | Activity (Trypanosoma cruzi [10]): 50% | Activity (Trypanosoma cruzi [11]): Active | Activity [12]: <= 10% | Activity (Trypanosoma cruzi [13]): Active | IC50 (Trypanosoma cruzi [14]): 18.6 µM | Activity (Trypanosoma cruzi [15]): 63% | Activity [16]: <= 20% | Activity (Trypanosoma cruzi [17]): 50% | Activity (Trypanosoma cruzi [18]): 25% | Activity (Trypanosoma cruzi [19]): Active
